Columns and labels:
[1] = tested on: HCT-116; assay: Cytotoxicity against human HCT-116 cells assessed as inhibition of cell growth measured after 72 hrs by CellTiter-Glo reagent based luminescence assay; type: functional; conditions: HCT-116, 72 h
How it was run: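 Cells (HCT-116 in McCoy's 5A; U87-MG in DMEM 4.5 g/L glucose; all with 10% serum, 1% glutamine, 37 °C, 5% CO2) seeded at 3 × 10³/well, treated after 24 h with 10 final concentrations by serial dilution; vehicle controls. After 72 h, CellTiter-Glo luminescence; IC50 from four- or five-parameter logistic fit, triplicate, mean of three experiments.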

[2] = Drug metabolism in rat liver microsomes assessed as hydroxylated metabolite formation measured after 96 hrs by ESI-HRMS assay; type: ADME, Microsome
How it was run: (§1)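 Compound at 100 μM final incubated at 37 °C with rat or human liver microsomes (1 mg/mL protein, 10 mM buffer pH 7.4) plus NADPH-generating system (0.6 mM NADPNa4, 6.4 mM glucose-6-phosphate, 2 U/mL G6PDH). After 96 h, ethyl acetate extraction and HPLC-MS/MS (positive ESI, m/z 150–450, collision-induced dissociation) to identify metabolites.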

[3] = Drug metabolism in rat liver microsomes assessed as O-demethylated metabolite formation measured after 96 hrs by ESI-HRMS assay; type: ADME, Microsome
How it was run: (§2)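 Rat or human liver microsomes at 1 mg/mL final protein in 10 mM buffer, pH 7.4, prewarmed to 37 °C with an NADPH-generating system (0.6 mM NADP, 6.4 mM glucose-6-phosphate, 2 U/mL G6P dehydrogenase). Substrate 100 μM final; shaken at 37 °C. Triplicate aliquots taken at 0–96 h (up to 144 h), ethyl acetate quench with internal standard, then HPLC-MS/MS (positive ESI, m/z 150–450, CID).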

[4] = Drug metabolism in human liver microsomes assessed as hydroxylated metabolite formation measured after 96 hrs by ESI-HRMS assay; type: ADME, Microsome; how it was run: as §1
[5] = Drug metabolism in human liver microsomes assessed as O-demethylated metabolite formation measured after 96 hrs by ESI-HRMS assay; type: ADME, Microsome; how it was run: as §2
[6] = Metabolic stability in rat liver microsomes assessed as half life measured after 96 hrs by HPLC-MS/MS analysis; type: ADME, Microsome
How it was run: (§3)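 Compound (100 μM final) incubated at 37 °C with rat or human liver microsomes (1 mg/mL protein, pH 7.4) and NADPH-generating system; triplicate aliquots at 0–144 h quenched with isoCA-4 internal standard and ethyl acetate, quantified by HPLC-MS/MS against calibration curves.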

[7] = Metabolic stability in human liver microsomes assessed as half life measured after 96 hrs by HPLC-MS/MS analysis; type: ADME, Microsome; how it was run: as §3
[8] = tested on: A549; assay: Cytotoxicity against human A549 cells assessed as inhibition of cell growth measured after 72 hrs by CellTiter-Glo reagent based luminescence assay; type: functional; conditions: A549, 72 h
How it was run: (§4)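 Cells seeded at 3 × 10³/well and grown 24 h. A549, MDA-MB231, K562 and K562R (doxorubicin-resistant) were in RPMI 1640; MiaPaCa2 and HT29 in DMEM (4.5 g/L glucose); all media had 10% FCS and 1% glutamine, at 37 °C and 5% CO₂. Cells got 10 final concentrations by serial dilution, with vehicle controls, for 72 h. CellTiter-Glo luminescence was read after 15 min. Triplicate runs; IC50 from four- or five-parameter logistic fits.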

[9] = tested on: MDA-MB-231; assay: Cytotoxicity against human MDA-MB-231 cells assessed as inhibition of cell growth measured after 72 hrs by CellTiter-Glo reagent based luminescence assay; type: functional; conditions: MDA-MB-231, 72 h; how it was run: as §4
[10] = tested on: MIA PaCa-2; assay: Cytotoxicity against human MIA PaCa-2 cells assessed as inhibition of cell growth measured after 72 hrs by CellTiter-Glo reagent based luminescence assay; type: functional; conditions: MIA PaCa-2, 72 h; how it was run: as §4
[11] = tested on: HT-1080; assay: Cytotoxicity against human HT-1080 cells assessed as inhibition of cell growth measured after 72 hrs by CellTiter-Glo reagent based luminescence assay; type: functional; conditions: HT-1080, 72 h
[12] = tested on: K562; assay: Cytotoxicity against human K562 cells assessed as inhibition of cell growth measured after 72 hrs by CellTiter-Glo reagent based luminescence assay; type: functional; conditions: K562, 72 h; how it was run: as §4
[13] = tested on: K-562R; assay: Cytotoxicity against human K-562R cells assessed as inhibition of cell growth measured after 72 hrs by CellTiter-Glo reagent based luminescence assay; type: functional; how it was run: as §4
[14] = tested on: HT-29; assay: Cytotoxicity against human HT-29 cells assessed as inhibition of cell growth measured after 72 hrs by CellTiter-Glo reagent based luminescence assay; type: functional; conditions: HT-29, 72 h; how it was run: as §4
[15] = Inhibition of porcine brain tubulin polymerization incubated for 30 mins followed by cooling on ice for 10 mins and measured by UV spectrometer assay; type: tissue-based, Sus scrofa
How it was run: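 Porcine brain tubulin (Shelanski isolation) in 0.1 M MES, 1.5 mM GTP, 1 mM EGTA, 1 mM β-ME, 1 mM MgCl2, pH 6.7, diluted to 1.5 mg/mL; ligand or DMSO 30 min at 20 °C, 10 min on ice. Assembly by 450 nm turbidity on 4→37 °C shift, plateau minus baseline vs no-ligand control (100%); IC50 from mono-exponential fit of ligand:tubulin ratio, three independent experiments.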

Question: With `COCc1cc2cc(N(C)c3cc(C)nc4ccccc34)ccc2n1C` as the molecule, how does the IC50 [1] read?
Answer: The IC50 was 10.2 nM.

Question: With `C=C(c1ccc(OC)c(O)c1)c1cc(OC)c(OC)c(OC)c1` as the molecule, how does the IC50 [1] read?
Answer: Its IC50 is 0.64 nM.

Question: What about the Drug metabolism [2] of the same molecule?
Answer: Its Drug metabolism is “Metabolite_Detected”.

Question: What about the Drug metabolism [3] of the same molecule?
Answer: Its Drug metabolism is “Metabolite_Detected”.

Question: And the Drug metabolism [4]?
Answer: Its Drug metabolism is “Metabolite_Detected”.

Question: What about the Drug metabolism [5] of the same molecule?
Answer: Its Drug metabolism is “Metabolite_Detected”.

Question: And the half-life [6]?
Answer: The half-life was 1080 min.

Question: What about the half-life [7] of the same molecule?
Answer: The half-life was 1.25 days.

Question: And the IC50 [8]?
Answer: Its IC50 is 52.7 nM.

Question: What about the IC50 [9] of the same molecule?
Answer: The IC50 was 1.98 nM.

Question: What about the IC50 [10] of the same molecule?
Answer: Its IC50 is 3.01 nM.

Question: What about the IC50 [11] of the same molecule?
Answer: Its IC50 is 0.91 nM.

Question: What about the IC50 [12] of the same molecule?
Answer: The IC50 was 4.26 nM.

Question: What about the IC50 [13] of the same molecule?
Answer: The IC50 was 5.13 nM.

Question: What about the IC50 [14] of the same molecule?
Answer: Its IC50 is > 100 nM.

Question: For `C=C(c1cc(OC)c(OC)c(OC)c1)c1ccc2c(c1)cc1n2CCOC1`, which IC50 [1] is on record?
Answer: The IC50 was 23.5 nM.

Question: With `Cc1nc(N(C)c2ccc3c(c2)cc2ccccn23)c2ccccc2n1` as the molecule, how does the IC50 [1] read?
Answer: Its IC50 is 6.87 nM.

Question: For `CCn1c(CO)cc2cc(N(C)c3cc(C)nc4ccccc34)ccc21`, which IC50 [1] is on record?
Answer: Its IC50 is 21.6 nM.

Question: For `C=C(c1cc(OC)c(OC)c(OC)c1)c1ccc2c(c1)cc1n2CC=CC1`, which IC50 [1] is on record?
Answer: The IC50 was 970 nM.

Question: For `Cc1cc(N(C)c2ccc3c(c2)cc(CO)n3C)c2ccccc2n1`, which IC50 [1] is on record?
Answer: Its IC50 is 16.4 nM.

Question: Which IC50 [1] does the source give for `CN(c1ccc2c(c1)cc1n2CCOC1)c1cc(C#N)nc2ccccc12` here?
Answer: Its IC50 is 2.8 nM.

Question: Which IC50 [1] does the source give for `CCn1c(CO)cc2cc(N(C)c3cc(OC)c(OC)c(OC)c3)ccc21` here?
Answer: Its IC50 is 987 nM.

Question: Which IC50 [1] does the source give for `C=C(c1ccc2c(c1)cc1n2CCOC1)c1cc(C)nc2ccccc12` here?
Answer: Its IC50 is 109 nM.

Question: For `Cc1nc(N(C)c2ccc3c(c2)cc2n3CCOC2)c2ccccc2n1`, which IC50 [1] is on record?
Answer: The IC50 was 10.4 nM.

Question: Which IC50 [1] does the source give for `Cc1cc(N(C)c2ccc3c(c2)cc2ccccn23)c2ccccc2n1` here?
Answer: Its IC50 is 78.4 nM.

Question: Which results are given for `C=C(c1cc(OC)c(OC)c(OC)c1)c1ccc2c(c1)cc(CO)n2CC`?
Answer: IC50 [1]: 0.52 nM; Drug metabolism [2]: Metabolite_Detected; Drug metabolism [3]: Metabolite_Detected; Drug metabolism [4]: Metabolite_Detected; Drug metabolism [5]: Metabolite_Detected; half-life [6]: 4200 min; half-life [7]: 3.71 days; IC50 [15]: 2900 nM

Question: Which IC50 [1] does the source give for `C=C(c1cc(OC)c(OC)c(OC)c1)c1ccc2c(c1)cc1ccccn12` here?
Answer: The IC50 was 213 nM.
